Experimental data from publication PMC3889329 (Diabetes Therapy, 2013).
Entries after “also recorded” stand apart in the source; their conditions may differ.

Tests used:
[1] = system: patients with type 2 diabetes mellitus; assay: Urine volume and micturition frequency; format: in vivo, human
In short: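 Urine volume and micturition frequency were recorded under controlled fluid intake, with oral once-daily dosing of test compound or placebo taken with 240 mL water. Dosing was a single dose on day 1, then days 3–9. Placebo was given within each dose group at a 3:1 active:placebo randomization.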

healthy volunteers = conditions: single oral doses; cited from earlier work
[2] = system: patients with type 2 diabetes mellitus; assay: Derived creatinine clearance; format: in vivo, human
In short: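 Derived creatinine clearance was calculated from urinary creatinine concentration and volume in timed urine fractions, together with plasma creatinine. It is expressed as […] and given as change from baseline. Dosing was oral, once daily with 240 mL water: a single dose on day 1, then daily on days 3–9.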

With `OC[C@H]1O[C@@H](c2ccc(Cl)c(Cc3ccc(O[C@H]4CCOC4)cc3)c2)[C@H](O)[C@@H](O)[C@@H]1O` [Empagliflozin] the “Mean (SD) micturition day frequency” value ([1]; 2.5 mg qd, Day 1, day 07:00–18:59) was 6.0 (1.2), the “Mean (SD) micturition night frequency” value ([1]; 2.5 mg qd, Day 1, night 19:00–06:59) was 3.7 (1.5) and the “Mean (SD) micturition day frequency” value ([1]; 2.5 mg qd, Day 8, day 07:00–18:59) was 6.6 (1.8). The “Mean (SD) micturition night frequency” value ([1]; 2.5 mg qd, Day 8, night 19:00–06:59) was 3.7 (1.2), the “Mean (SD) micturition day frequency” value ([1]; 2.5 mg qd, Day 9, day 07:00–18:59) was 6.4 (1.9) and the “Mean (SD) micturition night frequency” value ([1]; 2.5 mg qd, Day 9, night 19:00–06:59) was 3.4 (1.3). For the same compound, the “Mean (SD) micturition day frequency” value ([1]; 10 mg qd, Day 1, day 07:00–18:59) was 8.3 (1.7), the “Mean (SD) micturition night frequency” value ([1]; 10 mg qd, Day 1, night 19:00–06:59) was 3.8 (0.8) and the “Mean (SD) micturition day frequency” value ([1]; 10 mg qd, Day 8, day 07:00–18:59) was 6.8 (1.6). For the same compound, the “Mean (SD) micturition night frequency” value ([1]; 10 mg qd, Day 8, night 19:00–06:59) was 4.0 (1.7), the “Mean (SD) micturition day frequency” value ([1]; 10 mg qd, Day 9, day 07:00–18:59) was 8.9 (1.7) and the “Mean (SD) micturition night frequency” value ([1]; 10 mg qd, Day 9, night 19:00–06:59) was 3.7 (0.5). For the same compound, the “Mean (SD) micturition day frequency” value ([1]; 25 mg qd, Day 1, day 07:00–18:59) was 7.8 (2.6), the “Mean (SD) micturition night frequency” value ([1]; 25 mg qd, Day 1, night 19:00–06:59) was 4.3 (1.0) and the “Mean (SD) micturition day frequency” value ([1]; 25 mg qd, Day 8, day 07:00–18:59) was 7.0 (1.6). The “Mean (SD) micturition night frequency” value ([1]; 25 mg qd, Day 8, night 19:00–06:59) was 4.8 (1.6), the “Mean (SD) micturition day frequency” value ([1]; 25 mg qd, Day 9, day 07:00–18:59) was 8.2 (2.0) and the “Mean (SD) micturition night frequency” value ([1]; 25 mg qd, Day 9, night 19:00–06:59) was 4.1 (1.4). For the same compound, the “Mean (SD) micturition day frequency” value ([1]; 100 mg qd, Day 1, day 07:00–18:59) was 7.9 (2.4), the “Mean (SD) micturition night frequency” value ([1]; 100 mg qd, Day 1, night 19:00–06:59) was 3.6 (1.1) and the “Mean (SD) micturition day frequency” value ([1]; 100 mg qd, Day 8, day 07:00–18:59) was 6.9 (1.5). The “Mean (SD) micturition night frequency” value ([1]; 100 mg qd, Day 8, night 19:00–06:59) was 4.7 (1.5), the “Mean (SD) micturition day frequency” value ([1]; 100 mg qd, Day 9, day 07:00–18:59) was 8.4 (2.5) and the “Mean (SD) micturition night frequency” value ([1]; 100 mg qd, Day 9, night 19:00–06:59) was 3.7 (1.0). The “Change in micturition frequency compared with placebo” value ([1]; controlled fluid intake conditions) was “no changes in urine volume or micturition frequency; also recorded: no changes to micturition frequency”, the Tolerability (healthy volunteers) was “well tolerated” and the “Change from baseline in derived creatinine clearance, mean (SD)” value (“Change from baseline … (SD)” for short) ([2]; 2.5 mg qd, 16 h) was −57.0 (59.4) mL/min 1.73 m^2. The “Change from baseline … (SD)” value ([2]; 2.5 mg qd, 166 h, n = 7) was 360 (620) mL/min 1.73 m^2, the “Change from baseline … (SD)” value ([2]; 2.5 mg qd, 184 h) was −20.3 (59.2) mL/min 1.73 m^2 and the “Change from baseline … (SD)” value ([2]; 10 mg qd, 16 h) was −28.7 (34.2) mL/min 1.73 m^2. The “Change from baseline … (SD)” value ([2]; 10 mg qd, 166 h) was 12.8 (54.7) mL/min 1.73 m^2, the “Change from baseline … (SD)” value ([2]; 10 mg qd, 184 h) was −38.4 (36.4) mL/min 1.73 m^2 and the “Change from baseline … (SD)” value ([2]; 25 mg qd, 16 h) was −89.2 (43.2) mL/min 1.73 m^2. The “Change from baseline … (SD)” value ([2]; 25 mg qd, 166 h) was −40.3 (61.7) mL/min 1.73 m^2, the “Change from baseline … (SD)” value ([2]; 25 mg qd, 184 h) was −52.4 (45.5) mL/min 1.73 m^2 and the “Change from baseline … (SD)” value ([2]; 100 mg qd, 16 h) was −21.0 (59.3) mL/min 1.73 m^2. The “Change from baseline … (SD)” value ([2]; 100 mg qd, 166 h) was −10.6 (58.0) mL/min 1.73 m^2 and the “Change from baseline … (SD)” value ([2]; 100 mg qd, 184 h) was −14.4 (55.3) mL/min 1.73 m^2.
